From PubChem
ADAM10 inh: inhibits human ADAM10; O14672; recombinant ADAM10, EDANS/DABCYL FRET peptide cleavage, 3 h; inhibition, % at 7 µM; actives 0.62% (n = 370,000);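 active = inhibition above a per-campaign cutoff equal to the mean of compounds falling between control-based bounds plus 3 SD, cut at about 20% in these data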
Target sequence (O14672 214-748 limits assumed): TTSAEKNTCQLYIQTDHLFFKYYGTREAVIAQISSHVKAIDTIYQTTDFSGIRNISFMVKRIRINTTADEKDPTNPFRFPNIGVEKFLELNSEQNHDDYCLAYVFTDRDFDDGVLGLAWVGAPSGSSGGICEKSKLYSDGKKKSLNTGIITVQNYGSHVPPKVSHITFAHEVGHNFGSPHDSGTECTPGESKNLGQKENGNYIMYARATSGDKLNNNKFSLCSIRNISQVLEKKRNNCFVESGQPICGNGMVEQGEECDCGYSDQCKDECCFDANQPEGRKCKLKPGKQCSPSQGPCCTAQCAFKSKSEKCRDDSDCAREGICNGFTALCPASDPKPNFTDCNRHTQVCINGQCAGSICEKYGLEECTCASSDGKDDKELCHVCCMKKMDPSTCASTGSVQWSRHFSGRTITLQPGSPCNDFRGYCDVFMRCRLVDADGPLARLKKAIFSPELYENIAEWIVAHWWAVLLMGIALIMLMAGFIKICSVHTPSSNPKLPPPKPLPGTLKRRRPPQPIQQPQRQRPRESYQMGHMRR
PLC-gamma1 inh: blocks human PLC-gamma1 enzyme activity. P19174. purified PLC-gamma1, fluorogenic substrate, fluorescence. inhibition, % at 12.2 µM. actives 0.84% (n = 370,000). AID 720700; in the data active = inhibition above about 9.5%
ADAM17 inh: ADAM17 inhibition, QFRET primary screen. P78536. recombinant ADAM17, EDANS/DABCYL FRET peptide cleavage. inhibition, % at 6.95 µM. actives 0.83% (n = 370,000);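 active = inhibition above the mean of compounds lying between control limits plus 3 SD, set per campaign, cut at about 8.5% in these data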
TbMetRS inhib: blocks T. brucei methionyl-tRNA synthetase activity | actives 0.4% (n = 360,000) | inhibition, % at 11.9 µM | purified T. brucei MetRS, ATP depletion, Kinase-Glo luminescence;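 active = inhibition above a per-plate cutoff of the control wells' mean inhibition plus 3 SD, cut at about 5.5% in these data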
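Test system: purified T. brucei MetRS enzyme. Also added: ATP, methionine and E. coli bulk tRNA substrates. Compound: 11.9 µM single point. Schedule: 15 min enzyme-compound preincubation, 2 h reaction, 10 min detection, 25 °C. Signal: luciferase luminescence of residual ATP, Kinase-Glo. Evaluation: percent inhibition versus plate control medians. Controls: DMSO wells, low control.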
PLCb3 inh: inhibitors of human phospholipase C beta3; Q01970; Purified PLC-beta3, fluorogenic substrate, fluorescence; inhibition, % at 12.2 µM; actives 0.18% (n = 370,000); AID 720704; in the data active = inhibition above about 11%
ADAM10 confirm: human ADAM10 inhibition, confirmation. shares compounds with ADAM10 inh. ADAM10 QFRET peptide cleavage, EDANS fluorescence. inhibition, % at 6.95 µM. actives 1% (n = 2,100). AID 743208;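 active = inhibition above about 20% chosen separately for each screening run, limit read from the data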
ADAM17 counter: counter-screen for ADAM10 exosite inhibitors: inhibitors of human ADAM17; inhibition, % at 6.95 µM; actives 0.5% (n = 2,100); shares compounds with ADAM10 inh; ADAM17 QFRET peptide cleavage, EDANS fluorescence; AID 743214;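 active = mean triplicate inhibition above the solvent-only control wells' mean plus 3 SD, cut at about 12% in these data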
ADAM10 counter: ADAM10 inhibition, counter-screen for ADAM17 exosite hits; shares compounds with ADAM17 inh; inhibition, % at 6.95 µM; actives 47% (n = 2,900); recombinant ADAM10, EDANS/DABCYL FRET peptide cleavage, 3 h;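 active = mean inhibition over the triplicate runs exceeds the activity threshold set in the earlier primary screen, cut at about 20% in these data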
ADAM17 confirm: confirmation of inhibitors of human ADAM17; shares compounds with ADAM17 inh; recombinant ADAM17, EDANS/DABCYL QFRET peptide cleavage; inhibition, % at 6.95 µM; actives 65% (n = 2,900); AID 743257;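 active = mean inhibition across replicates above the hit cutoff set in the primary screen, cut at about 8.5% in these data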
Large screens that a line does not name were inactive (follow-up assays come after a bar, where shown). Only some compounds are listed: those with a hit (about 2.3% of all), similar ones and a draw of the others.

Cc1ccc(O)c(N=Cc2cc(Cc3ccccc3)cc([N+](=O)[O-])c2O)c1	ADAM10 inh 38, ADAM17 inh 19 | ADAM10 confirm inactive | ADAM17 counter inactive | ADAM10 counter 22 | ADAM17 confirm inactive
Cc1cccc(CN2CCN(C(=O)CN(C)C(C)C(=O)Nc3ccc(C(N)=O)cc3)CC2)c1 (configuration not stated)	none
O=C(OCC(=O)c1c[nH]c2ccccc12)c1cccc(S(=O)(=O)N2CCCCCC2)c1	ADAM10 inh 27, ADAM17 inh 12 | ADAM10 confirm inactive | ADAM17 counter inactive | ADAM10 counter inactive | ADAM17 confirm 8.7
CC(O)(c1ccc(F)c(F)c1)c1nc(-c2ccncc2)cs1 (configuration not stated)	none
O=S(=O)(Nc1ccc(F)cc1)N1CCCCCC1	none
CCCn1c(SCC(=O)N2CCN(C(C)=O)CC2)nc2sc3c(c2c1=O)CCC3	none
CCc1nc2ccccc2c(C(=O)OCC(=O)Nc2ccc(S(=O)(=O)N3CCOCC3)cc2)c1C	ADAM10 inh 19.8, ADAM17 inh 10.0 | ADAM10 confirm inactive | ADAM17 counter inactive | ADAM10 counter 20.5 | ADAM17 confirm 12.5
CCc1cccc(C)c1NC(=O)CN1CCN(S(=O)(=O)c2ccc(C(C)(C)C)cc2)CC1	ADAM10 inh 24.2, ADAM17 inh 10.0 | ADAM10 confirm inactive | ADAM17 counter inactive | ADAM10 counter inactive | ADAM17 confirm inactive
COc1cccc(CN(C(=O)Cc2c[nH]c3ccccc23)C(C(=O)NC2CCCCC2)c2ccc(C)o2)c1 (configuration not stated)	ADAM10 inh 21.8, ADAM17 inh 11.2 | ADAM10 confirm inactive | ADAM17 counter inactive | ADAM10 counter 32.6 | ADAM17 confirm 16.4
Cc1ccc(S(=O)(=O)N2CCC(C(=O)NCCN3CCOCC3)CC2)cc1C	none
CC(C)C[C@H](NC(=O)c1nc[nH]c1C(=O)NCC(=O)OC(C)(C)C)C(=O)OC(C)(C)C	ADAM10 inh 26, ADAM17 inh 13 | ADAM10 confirm inactive | ADAM17 counter inactive | ADAM10 counter 30 | ADAM17 confirm 15
Cc1ccc(NC(=O)C2(C)CCN2C(=O)CC(c2ccccc2)c2ccccc2)cc1 (configuration not stated)	none
CC(C)(C)OC(=O)N1CCC(NC(=O)c2nc[nH]c2C(=O)NCC(=O)OCc2ccccc2)CC1	ADAM10 inh 23, ADAM17 inh 8.7 | ADAM10 confirm inactive | ADAM17 counter inactive | ADAM10 counter inactive | ADAM17 confirm inactive
CCC1CCc2sc(C(=O)Nc3cc(S(=O)(=O)N4CCOCC4)ccc3OC)cc2C1 (configuration not stated)	none (no result: TbMetRS inhib)
CCOc1ccc(C(=O)N/N=C/c2cccc3cccnc23)cc1	none
CC(O)(c1ccccc1)c1nc(-c2cc3ccccc3o2)cs1 (configuration not stated)	ADAM10 inh 26, ADAM17 inh 8.7 | ADAM10 confirm inactive | ADAM17 counter inactive | ADAM10 counter 30 | ADAM17 confirm 15
Cc1ccc(S(=O)(=O)N(C)C[C@@H]2OCc3ccccc3-c3c(n(C)c4ccccc34)C(=O)N([C@H](C)CO)C[C@@H]2C)cc1	ADAM10 inh 26.7, ADAM17 inh 12.0 | ADAM10 confirm inactive | ADAM17 counter inactive | ADAM10 counter 38.5 | ADAM17 confirm 20.8
Cc1ccc(C(C(=O)NC2CCCCC2)N(Cc2ccccc2)C(=O)Cc2c[nH]c3ccccc23)o1 (configuration not stated)	ADAM10 inh 20.2, ADAM17 inh 15.0 | ADAM10 confirm inactive | ADAM17 counter inactive | ADAM10 counter inactive | ADAM17 confirm 12.1
O=[N+]([O-])c1ccc(-c2nc(Nc3cccc(O)c3)c3ccccc3n2)cc1	ADAM10 inh 31, ADAM17 inh 13 | ADAM10 confirm inactive | ADAM17 counter inactive | ADAM10 counter 34 | ADAM17 confirm 17
C[C@H](NC(=O)c1nc[nH]c1C(=O)N[C@@H](Cc1ccccc1)C(=O)OC(C)(C)C)C(=O)OC(C)(C)C	ADAM10 inh 22, ADAM17 inh 10.0 | ADAM10 confirm inactive | ADAM17 counter inactive | ADAM10 counter 50 | ADAM17 confirm 24
Cc1ccc(C(=O)N2CCN(C3c4cccc5cccc(c45)C3NS(=O)(=O)c3ccccc3)CC2)cc1 (configuration not stated)	ADAM10 inh 24, ADAM17 inh 11 | ADAM10 confirm inactive | ADAM17 counter inactive | ADAM10 counter inactive | ADAM17 confirm 12
CN1CCS/C1=C\C=C1/SC(=S)N(CC(=O)O)C1=O	ADAM10 inh 25.3, ADAM17 inh 10.5 | ADAM10 confirm inactive | ADAM17 counter inactive | ADAM10 counter inactive | ADAM17 confirm 10.8
COc1ccc(N2CCC(CNC(=S)Nc3ccc(C)cc3C)C2)cc1 (configuration not stated)	none
Cc1ccc(-c2c(C(=O)NC3CCCC3)oc(=O)c3ccccc23)cc1	none (no result: TbMetRS inhib)
CCOC(=O)c1ccc(NC(=S)N2CCN(C)CC2)cc1	none
Cc1nc(SC2CC(=O)N(c3cc(Cl)cc(Cl)c3)C2=O)nc2c1CCCC2 (configuration not stated)	ADAM10 inh 34.2, ADAM17 inh 10.3 | ADAM10 confirm inactive | ADAM17 counter inactive | ADAM10 counter inactive | ADAM17 confirm inactive
C=CCCC(=O)N1C[C@H]2CON(C)[C@H]2C[C@H]1c1ccc(Br)cc1	none
CCOC(=O)C1=NOC(C(C)=O)(C(=O)Nc2cc(C)cc(C)c2)C1 (configuration not stated)	none (no result: TbMetRS inhib)
Nn1c(SCC(=O)Nc2cccnc2Cl)nnc1-c1ccccc1	none (no result: ADAM10 inh, PLC-gamma1 inh, ADAM17 inh, PLCb3 inh)
CCN(CC)S(=O)(=O)c1cccc(C(=O)Oc2cccc(NC(=O)c3cccs3)c2)c1	ADAM10 inh 27, ADAM17 inh 9.3 | ADAM10 confirm inactive | ADAM17 counter inactive | ADAM10 counter 22 | ADAM17 confirm 13
O=C1CCC2(CCC(c3ccccc3)CC2)N1CCCO (configuration not stated)	none (no result: TbMetRS inhib)
Cc1cccc(OC(=O)c2ccc3c(=O)n4c(nc3c2)CCC4)c1	none
CC(O)(c1ccc(F)c(F)c1)c1nc(-c2ccc3ccccc3c2)cs1 (configuration not stated)	ADAM10 inh 44, ADAM17 inh 22 | ADAM10 confirm inactive | ADAM17 counter inactive | ADAM10 counter inactive | ADAM17 confirm 9.4
CC1CCCN(c2cccc3c2S(=O)(=O)N([C@H](C)c2ccccc2)C[C@@H](COCc2ccccc2)O3)C1 (some centres not stated)	none (no result: TbMetRS inhib)
